Test results published in publication PMC3356098 (Frontiers in Endocrinology, 2012).

Target: RXFP2 (Homo sapiens, UniProt Q8WXD0)
Assay type: cell-based
Settings: for agonist/antagonist character at RXFP2 (in words): cAMP reporter gene assay
Method in brief: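 HEK-293T cells were co-transfected in 96-well format with RXFP2 and a pCRE–β-galactosidase reporter plasmid. They were exposed to increasing concentrations of test peptide for 6 h, then the medium was aspirated and the cells frozen at −80°C overnight before β-galactosidase was measured. Signals were normalised to the maximal native INSL3 response. Triplicates were run in three experiments, with pEC50 from a variable-slope sigmoidal fit.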

RXFP2, sequence (Q8WXD0 whole entry): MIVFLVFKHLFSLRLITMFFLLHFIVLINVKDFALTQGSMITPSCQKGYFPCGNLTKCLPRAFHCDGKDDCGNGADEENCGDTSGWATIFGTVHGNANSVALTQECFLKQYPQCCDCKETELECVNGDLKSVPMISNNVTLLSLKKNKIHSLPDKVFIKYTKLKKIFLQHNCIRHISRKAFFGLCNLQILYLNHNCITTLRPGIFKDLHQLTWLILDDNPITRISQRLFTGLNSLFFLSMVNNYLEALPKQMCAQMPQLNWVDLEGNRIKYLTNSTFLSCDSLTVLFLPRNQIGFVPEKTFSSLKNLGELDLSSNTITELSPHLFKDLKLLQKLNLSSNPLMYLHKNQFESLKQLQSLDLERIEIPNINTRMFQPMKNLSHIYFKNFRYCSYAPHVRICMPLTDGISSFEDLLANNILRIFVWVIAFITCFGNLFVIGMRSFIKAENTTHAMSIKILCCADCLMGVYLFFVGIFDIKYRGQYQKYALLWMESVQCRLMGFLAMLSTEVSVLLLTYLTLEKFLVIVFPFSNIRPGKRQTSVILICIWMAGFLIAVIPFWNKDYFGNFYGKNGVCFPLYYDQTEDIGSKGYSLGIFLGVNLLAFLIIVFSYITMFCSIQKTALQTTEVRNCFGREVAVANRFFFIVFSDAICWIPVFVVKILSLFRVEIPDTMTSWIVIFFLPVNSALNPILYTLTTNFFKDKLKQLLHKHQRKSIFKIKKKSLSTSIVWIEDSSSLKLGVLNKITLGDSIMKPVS

Row | agonist/antagonist character at RXFP2 (in words) | ability to stimulate cAMP activity in RXFP2 expressing cells (in concentrations up to 1 μM) | Structure (SMILES)
1 | partial agonist |  | CSCC[C@H](NC(=O)[C@H](CCC(=O)O)NC(=O)[C@@H]1CCCN1C(=O)[C@@H](NC(=O)[C@@H]1CCCN1)[C@@H](C)O)C(=O)N[C@@H](CCCNC(=N)N)C(=O)N[C@@H](CCC(=O)O)C(=O)N[C@@H](CCCCN)C(=O)N[C@@H](CC(C)C)C(=O)N[C@H]1CSSC[C@@H]2NC(=O)[C@@H](NC(=O)[C@H](CCCCN)NC(=O)[C@H](CC(N)=O)NC(=O)[C@H](C)NC(=O)[C@H](CC(C)C)NC(=O)[C@H](C)NC(=O)[C@H](CO)NC(=O)[C@H](Cc3ccc(O)cc3)NC(=O)[C@H](CC(C)C)NC(=O)[C@@H]3CCC(=O)N3)CSSC[C@H](NC(=O)CNC(=O)[C@H](C(C)C)NC(=O)[C@H](Cc3c[nH]cn3)NC2=O)C(=O)N[C@@H]([C@@H](C)O)C(=O)N[C@@H](CCCCN)C(=O)N[C@@H](CCCNC(=N)N)C(=O)N[C@@H](CO)C(=O)N[C@@H](CC(C)C)C(=O)N[C@@H](C)C(=O)N[C@@H](CCCNC(=N)N)C(=O)N[C@@H](Cc2ccccc2)C(=O)N[C@H](C(=O)O)CSSC[C@@H](C(=O)NCC(=O)NCC(=O)N2CCC[C@H]2C(=O)N[C@@H](CCCNC(=N)N)C(=O)N[C@@H](Cc2c[nH]c3ccccc23)C(=O)N[C@@H](CO)C(=O)N[C@H](C(=O)N[C@@H](CCC(=O)O)C(=O)N[C@@H](C)C(=O)O)[C@@H](C)O)NC(=O)[C@H](C(C)C)NC(=O)[C@H](CCCNC(=N)N)NC(=O)[C@H](C(C)C)NC(=O)[C@H](CC(C)C)NC(=O)[C@H](C)NC(=O)[C@H](CCCNC(=N)N)NC(=O)[C@H](C(C)C)NC(=O)[C@H](Cc2ccccc2)NC(=O)[C@H](Cc2c[nH]cn2)NC(=O)[C@H](Cc2c[nH]cn2)NC(=O)CNC1=O [H2-A/INSL3-B]
2 | high affinity antagonists | unable to stimulate cAMP | CSCC[C@H](NC(=O)[C@H](CCC(=O)O)NC(=O)[C@@H]1CCCN1C(=O)[C@@H](NC(=O)[C@@H]1CCCN1)[C@@H](C)O)C(=O)N[C@@H](CCCNC(=N)N)C(=O)N[C@@H](CCC(=O)O)C(=O)N[C@@H](CCCCN)C(=O)N[C@@H](CC(C)C)C(=O)N[C@H]1CSSC[C@@H]2NC(=O)[C@@H](NC(=O)[C@H](CC(C)C)NC(=O)[C@@H](NC(=O)[C@H](CCC(N)=O)NC(=O)[C@H](CC(C)C)NC(=O)[C@H](CC(=O)O)NC(=O)[C@@H]3CCC(=O)N3)[C@@H](C)O)CSSC[C@H](NC(=O)CNC(=O)[C@H](CC(=O)O)NC(=O)[C@H]([C@@H](C)O)NC2=O)C(=O)N[C@@H](CO)C(=O)N[C@@H](CCSC)C(=O)N[C@@H]([C@@H](C)O)C(=O)N[C@@H](CC(=O)O)C(=O)N[C@@H](CC(C)C)C(=O)N[C@@H](CO)C(=O)N[C@@H](C)C(=O)N[C@@H](CC(C)C)C(=O)N[C@H](C(=O)O)CSSC[C@@H](C(=O)NCC(=O)NCC(=O)N2CCC[C@H]2C(=O)N[C@@H](CCCNC(=N)N)C(=O)N[C@@H](Cc2c[nH]c3ccccc23)C(=O)N[C@@H](CO)C(=O)N[C@H](C(=O)N[C@@H](CCC(=O)O)C(=O)N[C@@H](C)C(=O)O)[C@@H](C)O)NC(=O)[C@H](C(C)C)NC(=O)[C@H](CCCNC(=N)N)NC(=O)[C@H](C(C)C)NC(=O)[C@H](CC(C)C)NC(=O)[C@H](C)NC(=O)[C@H](CCCNC(=N)N)NC(=O)[C@H](C(C)C)NC(=O)[C@H](Cc2ccccc2)NC(=O)[C@H](Cc2c[nH]cn2)NC(=O)[C@H](Cc2c[nH]cn2)NC(=O)CNC1=O [INSL5-A/INSL3-B]
